Source: PubChem BioAssay
The list is not random: actives were taken first. Their share in the collection is about 2.3%.
FN deposition inh – fibronectin deposition inhibition. AH1F fibroblasts, Alexa488-fibronectin deposition fluorescence, overnight. inhibition, % at 12.6 µM. 0.086% of 350,000 active. AID 743247;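 active = mean inhibition across replicates of 30% or more, regardless of how many single replicates reach that level; inconclusive = mean under 30% yet at least half of replicates reach 30%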
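Material – AH1F fibroblast monolayer, labelled fibronectin deposition · Reagent – labelled fibronectin 24 nM · Timing – 1 h adhesion, overnight exposure · Measured by – fluorescence at 485 nm excitation, 525 nm emission · Read-out – inhibition of fibronectin deposition signal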
CFTR F508del cor – correctors of CFTR F508del function in bronchial epithelial cells; activity (quench increase), % at 7.58 µM; CFBE cells, YFP halide quenching; stimulated with forskolin plus potentiator P3; % fluorescence drop versus neutral controls; 0.36% of 350,000 active; AID 720511;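 active = mean added fluorescence quench of at least 8% versus neutral control, with both replicates also reaching 8%; inconclusive = only one of the mean or replicate conditions met; inactive = mean below 8% and not both replicates reaching 8%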;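 also: cells transiently co-express mutant CFTR-F508del with the halide-sensitive YFP; corrector assay measuring rescue of mutant channel to the surface after 24 h compound exposure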
PGC1a acetyl inh – modulators of PGC1a acetylation | U2OS PGC1a acetylation, AlphaScreen anti-acetyl-lysine; with virally co-expressed GCN5 acetyltransferase | inhibition, % at 15.6 µM | 0.17% of 350,000 active;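 active = every replicate shows inhibition of at least 40%; inconclusive = mean inhibition at least 40% but some replicate below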
Env fusion inh – HIV envelope-mediated fusion inhibition; HeLa-JRFL Env/CEM21 cell fusion, luciferase; inhibition, % at 12.3 µM; 1.1% of 360,000 active;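 active = mean replicate inhibition score of at least 50 and every replicate individually at or above 50; inconclusive = only one of the two criteria met; inactive = mean below 50 and not all replicates reaching 50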
PAX8 reporter – inhibitors of PAX8 transcriptional activity in RMG-I cells; RMG-I TPO-luciferase reporter, SteadyGlo, 24 h; inhibition, % at 12.6 µM; 1.2% of 360,000 active;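 active = mean replicate inhibition at least 60% with every replicate also reaching 60%; inconclusive = only one of the two criteria is met; inactive = mean below 60% and not all replicates reaching 60%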;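 also: luciferase light reporting Pax8 driven TPO promoter activity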
EWS-Fli block – blocks EWS/Fli oncoprotein-driven transcription | 0.67% of 350,000 active | AID 651661 | inhibition, % at 12.6 µM | A673 NR0B1-luciferase reporter, viability-normalised;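 active = mean inhibition of at least 50% after viability correction, with every replicate also passing that limit; inconclusive = mean reaches 50% but only one of two replicates passes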;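 also: firefly luciferase signal divided by Alamar Blue viability fluorescence both relative to DMSO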
Numbers stand for hits; [ ] = remark or other dose.

What do the screens show for `COc1ccc(NS(=O)(=O)c2cccc(C(=O)NNC(=O)CNC(=O)c3ccc(C)cc3)c2)cc1`?
FN deposition inh: inactive; CFTR F508del cor: inactive; Env fusion inh: 67.6; PAX8 reporter: inactive; EWS-Fli block: inactive

What do the screens show for `COc1cc2c(c(OC)c1OC)-c1ccc(OC)c(=O)cc1[C@@H](N(C)CC#CCO)CC2`?
FN deposition inh: inactive; CFTR F508del cor: inactive; Env fusion inh: inactive; PAX8 reporter: 77.1; EWS-Fli block: 53.6

What do the screens show for `O=c1[nH][nH]cc1C=Nc1ccccc1Cl`?
FN deposition inh: inactive; CFTR F508del cor: inactive; Env fusion inh: inactive; PAX8 reporter: inactive; EWS-Fli block: inactive

What do the screens show for `CCCN1[C@H](CO)[C@H](c2ccc(-c3ccccc3F)cc2)[C@@H]1CNC(=O)C1CCC1`?
FN deposition inh: inactive

What do the screens show for `CC1(C(=O)O)CCCN1C(=O)c1ccccc1OC(F)(F)F` (stereo unspecified)?
FN deposition inh: inactive; CFTR F508del cor: inactive; PGC1a acetyl inh: inactive; Env fusion inh: inactive; PAX8 reporter: 73; EWS-Fli block: inactive

How did C[C@@H]1CN([C@@H](C)CO)C(=O)c2cc(NC(=O)NC3CCCCC3)ccc2O[C@@H](C)CCCCO[C@@H]1CN(C)C(=O)Cc1ccccc1 do in these assays?
CFTR F508del cor: inactive; PGC1a acetyl inh: inactive; Env fusion inh: 62.0[16.7 µM]; PAX8 reporter: inactive; EWS-Fli block: inactive

How did COc1ccc(NC(=O)Nc2ccc3c(c2)C(=O)N([C@H](C)CO)C[C@@H](C)[C@@H](CN(C)C(=O)Cc2ccccc2)OCCCC[C@H](C)O3)cc1 do in these assays?
CFTR F508del cor: inactive; PGC1a acetyl inh: inactive; Env fusion inh: inactive; PAX8 reporter: 98.9; EWS-Fli block: inactive

How did CCCN1[C@H](C(=O)OC)[C@@H](CO)[C@@H]2Cn3c(ccc(C4=CCCC4)c3=O)[C@@H]21 do in these assays?
CFTR F508del cor: inactive; PGC1a acetyl inh: inactive; PAX8 reporter: inactive; EWS-Fli block: inactive

What do the screens show for `O=S(=O)(N[C@H]1CC[C@@H](CCn2cc(Cc3ccccc3)nn2)O[C@H]1CO)c1ccccc1F`?
FN deposition inh: inactive; CFTR F508del cor: inactive; PGC1a acetyl inh: inactive

Results for CCN(CCn1cccn1)C(=O)CC1C(=O)NCCN1CC1CCCCC1 (stereo unspecified) ?
FN deposition inh: inactive; CFTR F508del cor: inactive; Env fusion inh: inactive; PAX8 reporter: inactive; EWS-Fli block: inactive

What do the screens show for `COC(=O)c1ccc2nc(-c3ccc4c(c3)OCO4)cn2c1`?
FN deposition inh: inactive; CFTR F508del cor: inactive; PGC1a acetyl inh: inactive; Env fusion inh: inactive; PAX8 reporter: inactive; EWS-Fli block: inactive

What do the screens show for `Nc1cc(=O)[nH]c(SCCSc2cc(Cl)ccc2Cl)n1`?
FN deposition inh: inactive; CFTR F508del cor: inactive; PGC1a acetyl inh: inactive; Env fusion inh: 69.2; PAX8 reporter: inactive; EWS-Fli block: inactive

How did C[C@H]1CCCCO[C@H](CN(C)C(=O)c2ccccc2)[C@@H](C)CN([C@@H](C)CO)C(=O)c2cc(NC(=O)Nc3ccc(C(F)(F)F)cc3)ccc2O1 do in these assays?
CFTR F508del cor: inactive; PGC1a acetyl inh: inactive; Env fusion inh: inactive; PAX8 reporter: 86; EWS-Fli block: inactive

How did C[C@@H]1CCCCO[C@@H](CN(C)C(=O)c2ccccc2)[C@H](C)CN([C@@H](C)CO)C(=O)c2cc(NC(=O)Nc3ccc(C(F)(F)F)cc3)ccc2O1 do in these assays?
CFTR F508del cor: inactive; PGC1a acetyl inh: inactive; Env fusion inh: 57[16.7 µM]; PAX8 reporter: inactive; EWS-Fli block: inactive

Results for CO[C@@H]1CN(C)C(=O)c2ccc(NC(=O)Nc3ccccc3F)cc2OC[C@@H](C)N(Cc2ccccc2F)C[C@H]1C ?
FN deposition inh: inactive; CFTR F508del cor: inactive; PGC1a acetyl inh: inactive; PAX8 reporter: 71; EWS-Fli block: inactive

How did COc1ccc(NC(=O)CN2CCC(C(N)=O)(N3CCCCC3)CC2)cc1 do in these assays?
PGC1a acetyl inh: inactive; Env fusion inh: 76.7

Results for Cc1ccc(S(=O)(=O)N(C)C[C@H]2OCCCC[C@H](C)Oc3ccc(NS(=O)(=O)c4ccc(Cl)cc4)cc3C(=O)N([C@H](C)CO)C[C@H]2C)cc1 ?
FN deposition inh: inactive; CFTR F508del cor: inactive; PGC1a acetyl inh: inactive; Env fusion inh: inactive; PAX8 reporter: inactive; EWS-Fli block: inactive

Results for CO[C@H]1CN(C)C(=O)c2cc(NC(C)=O)ccc2OC[C@H](C)N(Cc2cccnc2)C[C@@H]1C ?
FN deposition inh: inactive; CFTR F508del cor: inactive; PGC1a acetyl inh: inactive; Env fusion inh: inactive; PAX8 reporter: inactive; EWS-Fli block: inactive

Results for C[C@H]1CCCCO[C@@H](CN(C)Cc2ccccc2)[C@@H](C)CN([C@@H](C)CO)C(=O)c2cc(NC(=O)c3ccccc3)ccc2O1 ?
FN deposition inh: inactive; CFTR F508del cor: inactive; PGC1a acetyl inh: inactive; Env fusion inh: inactive; PAX8 reporter: inactive; EWS-Fli block: inactive

How did CCCNC(=O)N1CC2(CCN(S(=O)(=O)c3cccc(OC)c3)CC2)c2c(n(C)c3cc(OC)ccc23)[C@@H]1CO do in these assays?
CFTR F508del cor: inactive; Env fusion inh: inactive; EWS-Fli block: inactive

How did S=C(NCCc1ccccc1)Nc1nccs1 do in these assays?
FN deposition inh: inactive; CFTR F508del cor: 9.2; PGC1a acetyl inh: inactive; Env fusion inh: inactive; PAX8 reporter: inactive; EWS-Fli block: inactive

What do the screens show for `CO[C@@H](CN(C)C(=O)c1ccccc1F)[C@@H](C)CN([C@@H](C)CO)S(=O)(=O)c1ccccc1`?
FN deposition inh: inactive; CFTR F508del cor: inactive; PGC1a acetyl inh: inactive; EWS-Fli block: inactive

Results for CNc1cc(-n2nc(C)cc2-c2ccccc2)ncn1 ?
FN deposition inh: inactive; PGC1a acetyl inh: inactive; Env fusion inh: inactive; PAX8 reporter: inactive

How did Cc1cccc(NC(=O)CSCC(=O)Nc2cc(Cl)ccc2N2CCOCC2)c1 do in these assays?
CFTR F508del cor: inactive; Env fusion inh: 72; PAX8 reporter: inactive; EWS-Fli block: inactive

How did N#Cc1ccccc1NC(=O)C1SC(=Nc2ccccc2)C(C(=O)Nc2ccc(Cl)cc2)=C1N (stereo unspecified) do in these assays?
CFTR F508del cor: inactive; PGC1a acetyl inh: inactive; Env fusion inh: inconclusive; PAX8 reporter: inactive; EWS-Fli block: inactive

Results for CCOc1cc(N(CC)CC)ccc1/C=C(/C#N)c1nc2ccccc2[nH]1 ?
PGC1a acetyl inh: inactive; Env fusion inh: inactive

What do the screens show for `Nc1ccc2c3c(cccc13)C(=O)N(c1ccccc1)C2=O`?
FN deposition inh: inactive; CFTR F508del cor: 32.8; Env fusion inh: inactive; PAX8 reporter: inactive; EWS-Fli block: inactive

Results for COc1cc(NC2c3ncccc3C(=O)N2Cc2ccco2)cc(OC)c1 (stereo unspecified) ?
PGC1a acetyl inh: inactive; Env fusion inh: 60

What do the screens show for `COc1ccc2c3c(n(C)c2c1)[C@@H](CO)N(C(=O)CC1CC1)CC31CCN(Cc2ccncc2)CC1`?
CFTR F508del cor: inactive; PGC1a acetyl inh: inactive; PAX8 reporter: inactive; EWS-Fli block: inactive
